# Test results reported in ChEMBL document CHEMBL1129669, “Discovery of 1,5-benzodiazepines with peripheral cholecystokinin (CCK-A) receptor agonist activity. 1. Optimization of the agonist "trigger"” (J Med Chem, 1996).
# Active and inactive are the calls of the source. The rule behind the calls is not given here.
# Experiments:
# [1] = species: Cavia porcellus; experiment: Antagonist affinity (pKB) against contraction of guinea pig gall bladder measured at a dose 30 uM; format: functional
# [2] = species: Cavia porcellus; experiment: Percent contraction of the guinea pig gall bladder uM; Inactive; format: functional
# How it was run: (§1)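 Isolated guinea pig gallbladder incubated with ligand at 37 °C, 30 µM for 30 min or 1 µM for 60 min. Contraction expressed as percent of the contraction induced by 1 µM CCK-8.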
# [3] = species: Cavia porcellus; experiment: (§2) Percent contraction of the guinea pig gall bladder uM; format: functional; parameters: concentration or dose not given beside the values; how it was run: as §1
# [4] = target: T1, Gastrin/cholecystokinin type B receptor (Homo sapiens, UniProt P32239); experiment: Concentration required to displace [125I]Bolton-Hunter CCK-8 from human Cholecystokinin type B receptor expressed in CHO-K1 cells; format: cell-based
# T1 sequence (P32239 whole entry): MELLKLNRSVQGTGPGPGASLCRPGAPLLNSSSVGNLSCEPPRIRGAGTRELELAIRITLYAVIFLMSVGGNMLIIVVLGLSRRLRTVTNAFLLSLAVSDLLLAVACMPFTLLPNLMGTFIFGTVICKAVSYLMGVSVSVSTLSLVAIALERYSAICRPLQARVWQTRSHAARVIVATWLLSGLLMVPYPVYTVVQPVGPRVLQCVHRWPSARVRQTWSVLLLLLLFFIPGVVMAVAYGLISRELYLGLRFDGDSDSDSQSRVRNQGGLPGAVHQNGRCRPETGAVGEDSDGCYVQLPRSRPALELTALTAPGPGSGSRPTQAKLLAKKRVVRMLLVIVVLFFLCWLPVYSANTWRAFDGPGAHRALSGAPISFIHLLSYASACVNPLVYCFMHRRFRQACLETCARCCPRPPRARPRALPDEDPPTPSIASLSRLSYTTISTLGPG
# [5] = target: T2, Cholecystokinin receptor type A (Homo sapiens, UniProt P32238); experiment: Concentration required to displace [125I]Bolton-Hunter CCK-8 from human Cholecystokinin type A receptor stably expressed in CHO-K1 cells; format: cell-based
# T2 sequence (P32238 whole entry): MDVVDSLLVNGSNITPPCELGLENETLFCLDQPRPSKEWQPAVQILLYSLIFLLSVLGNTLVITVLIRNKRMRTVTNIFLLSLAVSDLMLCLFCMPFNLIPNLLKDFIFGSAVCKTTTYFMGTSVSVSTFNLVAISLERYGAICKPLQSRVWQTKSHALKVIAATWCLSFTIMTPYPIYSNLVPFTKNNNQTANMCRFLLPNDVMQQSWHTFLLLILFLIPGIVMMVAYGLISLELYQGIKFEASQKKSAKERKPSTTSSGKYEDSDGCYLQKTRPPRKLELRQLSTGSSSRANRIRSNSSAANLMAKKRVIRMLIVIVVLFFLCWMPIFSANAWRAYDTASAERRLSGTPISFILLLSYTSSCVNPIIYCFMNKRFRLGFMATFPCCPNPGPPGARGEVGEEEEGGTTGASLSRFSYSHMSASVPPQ
# [6] = system: Rattus norvegicus; experiment: Maximal response of the rat to anorectic potency 30 min after intraperitoneal administration (1 uM/Kg); format: functional
# [7] = species: Rattus norvegicus; experiment: Anorectic potency in rats conditioned to a palatable liquid diet and fasted for 2 hours; format: functional
# [8] = species: Cavia porcellus; experiment: Guinea pig gall bladder contraction by the compound at concentration 30 uM in the absence of MK329; format: functional; how it was run: as §1
# [9] = species: Cavia porcellus; experiment: Guinea pig gall bladder contraction by the compound at concentration 30 uM in the presence of MK329; format: functional
# How it was run: (§3)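 Isolated guinea pig gallbladder contraction induced by test ligand (30 µM screen), then reversed with MK-329 at 1 µM to confirm a CCK-A receptor-mediated response.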
# [10] = species: Cavia porcellus; experiment: Percentage reversal of isolated guinea pig gall bladder contraction by the compound; format: functional; how it was run: as §3
# [11] = species: Cavia porcellus; experiment: as §2; format: functional; how it was run: as §1
# [12] = species: Cavia porcellus; experiment: Guinea pig gall bladder contraction by the compound at concentration 1 uM in the presence of MK329; format: functional
# [13] = species: Cavia porcellus; experiment: Guinea pig gall bladder contraction by the compound at concentration 1 uM in the absence of MK329; format: functional; how it was run: as §1
# [14] = system: Rattus norvegicus; experiment: Maximal response of the rat to anorectic potency 30 min after intraperitoneal administration (0.5 uM/Kg); format: functional
structure (smiles),measurement,setting,value
O=C(CN1C(=O)C(NC(=O)Nc2ccccc2)C(=O)N(c2ccccc2)c2ccccc21)Nc1ccccc1 (configuration not stated),pKB,[1],6.33
same,Activity,[2],inactive
CCN(CC)C(=O)CN1C(=O)C(NC(=O)Nc2ccccc2)C(=O)N(c2ccccc2)c2ccccc21 (configuration not stated),Activity,[3],38%
CN(C(=O)CN1C(=O)C(NC(=O)Nc2ccccc2)C(=O)N(c2ccccc2)c2ccccc21)c1ccccc1 (configuration not stated),pKB,[1],6.27
same,Activity,[2],inactive
O=C(Nc1ccccc1)NC1C(=O)N(CC(=O)N(c2ccccc2)C2CCCCC2)c2ccccc2N(c2ccccc2)C1=O (configuration not stated),Activity,[3],26%
O=C(Nc1ccccc1)NC1C(=O)N(CC(=O)N(CCNC(=O)OCc2ccccc2)c2ccccc2)c2ccccc2N(c2ccccc2)C1=O (configuration not stated),Activity,[2],inactive
CC(C)N(C(=O)CN1C(=O)C(NC(=O)Nc2ccccc2)C(=O)N(c2ccccc2)c2ccccc21)c1ccc(C(=O)O)cc1 (configuration not stated),IC50,[4],0.0398 µM
same,Activity,[3],10%
same,pKB,[1],6.14
same,IC50,[5],2.51 µM
O=C(O)CN(C(=O)CN1C(=O)C(NC(=O)Nc2ccccc2)C(=O)N(c2ccccc2)c2ccccc21)c1ccccc1 (configuration not stated),pKB,[1],6.33
same,Activity,[2],inactive
CCCCN(C(=O)CN1C(=O)C(NC(=O)Nc2ccccc2)C(=O)N(c2ccccc2)c2ccccc21)c1ccccc1 (configuration not stated),Activity,[3],27%
CC(C)N(C(=O)CN1C(=O)C(NC(=O)Nc2ccccc2)C(=O)N(c2ccccc2)c2ccccc21)C(C)C (configuration not stated),Activity,[3],21%
CC(C)N(C(=O)CN1C(=O)C(NC(=O)Nc2ccccc2)C(=O)N(c2ccccc2)c2ccccc21)c1ccccc1 (configuration not stated),Max response,[6],48%
same,Activity,[3],86%
same,ED50,[7],0.95 µmol/kg
same,GPGB tension,[8],2.53 g
same,GPGB tension,[9],0.43 g
same,Reversal,[10],117%
CC(C)N(C(=O)CN1C(=O)C(NC(=O)Nc2ccccc2)C(=O)N(c2ccccc2)c2ccccc21)c1ccc(N(C)C)cc1.O=C(O)C(F)(F)F (configuration not stated),Activity,[11],46%
same,IC50,[4],0.251 µM
same,Max response,[6],54%
same,GPGB tension,[12],0.01 g
same,Activity,[3],75%
same,ED50,[7],0.09 µmol/kg
same,IC50,[5],0.0631 µM
same,GPGB tension,[13],2.55 g
same,Reversal,[10],100%
CSCC[C@H](NC(=O)[C@H](Cc1ccc(OS(=O)(=O)O)cc1)NC(=O)[C@@H](N)CC(=O)O)C(=O)NCC(=O)N[C@@H](Cc1c[nH]c2ccccc12)C(=O)N[C@@H](CCSC)C(=O)N[C@@H](CC(=O)O)C(=O)N[C@@H](Cc1ccccc1)C(N)=O [SINCALIDE],ED50,[7],0.03 µmol/kg
same,Max response,[14],96%
CC(C)N(C(=O)CN1C(=O)C(NC(=O)Nc2ccccc2)C(=O)N(c2ccccc2)c2ccccc21)c1ccc(O)cc1 (configuration not stated),IC50,[4],0.0158 µM
same,Max response,[6],74%
same,Activity,[3],81%
same,ED50,[7],0.05 µmol/kg
same,IC50,[5],0.0398 µM
same,GPGB tension,[8],2.25 g
same,GPGB tension,[9],0 g
same,Reversal,[10],100%
CCN(C(=O)CN1C(=O)C(NC(=O)Nc2ccccc2)C(=O)N(c2ccccc2)c2ccccc21)c1ccccc1 (configuration not stated),Activity,[3],66%
CCOC(=O)CN(C(=O)CN1C(=O)C(NC(=O)Nc2ccccc2)C(=O)N(c2ccccc2)c2ccccc21)c1ccccc1 (configuration not stated),Activity,[3],16%
CCCN(C(=O)CN1C(=O)C(NC(=O)Nc2ccccc2)C(=O)N(c2ccccc2)c2ccccc21)c1ccccc1 (configuration not stated),Activity,[3],50%
CC(C)N(Cc1ccccc1)C(=O)CN1C(=O)C(NC(=O)Nc2ccccc2)C(=O)N(c2ccccc2)c2ccccc21 (configuration not stated),Activity,[3],34%
N#CCCN(C(=O)CN1C(=O)C(NC(=O)Nc2ccccc2)C(=O)N(c2ccccc2)c2ccccc21)c1ccccc1 (configuration not stated),Activity,[3],32%
NCCN(C(=O)CN1C(=O)C(NC(=O)Nc2ccccc2)C(=O)N(c2ccccc2)c2ccccc21)c1ccccc1 (configuration not stated),Activity,[3],7%
same,pKB,[1],5.88
O=C(Nc1ccccc1)NC1C(=O)N(CC(=O)N(c2ccccc2)c2ccccc2)c2ccccc2N(c2ccccc2)C1=O (configuration not stated),Activity,[3],43%
COc1ccc(N(C(=O)CN2C(=O)C(NC(=O)Nc3ccccc3)C(=O)N(c3ccccc3)c3ccccc32)C(C)C)cc1 (configuration not stated),Activity,[11],82%
same,IC50,[4],0.0501 µM
same,Max response,[6],62%
same,Activity,[3],93%
same,ED50,[7],0.07 µmol/kg
same,IC50,[5],0.0794 µM
same,GPGB tension,[8],2.88 g
same,GPGB tension,[9],0.2 g
same,Reversal,[10],107%
CC(C)N(C(=O)CN1C(=O)C(NC(=O)Nc2ccccc2)C(=O)N(c2ccccc2)c2ccccc21)c1ccc(N2CCOCC2)cc1 (configuration not stated),Activity,[11],74%
same,IC50,[4],0.158 µM
same,Max response,[6],26%
same,GPGB tension,[12],0.43 g
same,ED50,[7],0.2 µmol/kg
same,GPGB tension,[13],1.88 g
same,Reversal,[10],123%
CC(C)N(C(=O)CN1C(=O)C(NC(=O)Nc2ccccc2)C(=O)N(c2ccccc2)c2ccccc21)c1ccc(F)cc1 (configuration not stated),Activity,[11],53%
same,IC50,[4],0.0316 µM
same,Max response,[6],56%
same,GPGB tension,[12],0.34 g
same,ED50,[7],0.2 µmol/kg
same,IC50,[5],0.1 µM
same,GPGB tension,[13],2.14 g
same,Reversal,[10],116%
